Measured values as given in article PMC8453865 (Clinical Pharmacology in Drug Development, 2021).
Values joined by “and” are separate entries in the source; they are usually repeats but may differ in a detail not shown here. Identical values can stand only once.

Tests used:
[1] = system: CYP3A4/CYP1A2; details: 14 patients, repeat-dose dabrafenib (HPMC capsules); cited from earlier work
[2] = system: CYP2C9; details: 14 patients, repeat-dose dabrafenib (HPMC capsules); cited from earlier work
[3] = system: OATP1B1; details: in vitro; cited from earlier work
[4] = system: OATP1B3; details: in vitro; cited from earlier work
[5] = system: CYP3A4; details: in vitro, via activation of the pregnane X receptor and constitutive androstane receptor; cited from earlier work
[6] = system: CYP2B6; details: in vitro, via activation of the pregnane X receptor and constitutive androstane receptor; cited from earlier work
[7] = system: BCRP; details: in vitro; cited from earlier work
[8] = cited from earlier work
[9] = Safety and tolerability in patients; assay type: in vivo, human; details: 16 patients, midazolam 3 mg
Summary of the method: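 Open-label, fixed-sequence study in patients with BRAF V600 mutation–positive tumours. CYP3A and OATP1B1/1B3 probe substrates (3 mg and 10 mg) were given together on day 1, then with the test compound (150 mg twice daily, days 8–23) on days 8 and 22, after an overnight fast of at least 8 h. Monitoring covered physical examination, vital signs, 12-lead ECG, haematology and clinical chemistry, and AEs graded by NCI CTCAE v4.03.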

[10] = human, plasma
[11] = system: CYP3A4; experiment: Effect of dabrafenib
[12] = cited from earlier work; remark: listed apart in the source
[13] = in vivo; cited from earlier work
[14] = system: OATP1B1/1B3; experiment: Effect of dabrafenib; assay type: in vivo, human
[15] = initial administration of dabrafenib vs midazolam alone
[16] = clinical study, coadministration with gemfibrozil
[17] = repeat dabrafenib dosing 150 mg twice daily (steady state) vs rosuvastatin alone

For `CC(=O)C[C@H](c1ccccc1)c1c(O)c2ccccc2oc1=O` [R‐warfarin], the “decrease in single‐dose AUC” value [1] is listed as 33%.

For `CC(=O)C[C@@H](c1ccccc1)c1c(O)c2ccccc2oc1=O` [S‐warfarin], the “decrease in single‐dose AUC” value [2] is given as 37%.

In the case of `CC(C)(C(=O)O)c1nc(-c2cccc(NS(=O)(=O)c3c(F)cccc3F)c2F)c(-c2ccnc(N)n2)s1` [carboxy‐dabrafenib], the “inhibition of OATP1B1” value [3] is given as “inhibitors” and the “inhibition of OATP1B3” value [4] is given as “inhibitors”.

In the case of `CC(C)(C)c1nc(-c2cccc(NS(=O)(=O)c3c(F)cccc3F)c2F)c(-c2ccnc(N)n2)s1` [dabrafenib], the “inhibition of OATP1B1” value [3] is listed as “inhibitors”, the “induction of CYP3A4” value [5] is listed as “induces” and the “inhibition of OATP1B3” value [4] is listed as “inhibitors”. The “induction of CYP2B6” value [6] was “induces”, the “inhibition of BCRP” value [7] was “inhibitors” and the “AUC HPMC/gelatin” value ([8]; dabrafenib HPMC capsules vs gelatin capsules) was 1.8 fold. For the same compound, the “median terminal‐phase half‐life (t1/2)” value ([8]; single oral dose of dabrafenib) was “≈ 8 hours”, the “time of peak plasma concentrations after dosing” value ([8]; single oral dose of dabrafenib) was “approximately 2 hours” and the oral bioavailability ([8]; single oral dose relative to an intravenous microdose) was 94.5%.

In the case of `CC(C)c1nc(-c2cccc(NS(=O)(=O)c3c(F)cccc3F)c2F)c(-c2ccnc(N)n2)s1` [desmethyl‐dabrafenib], the “inhibition of OATP1B1” value [3] is listed as “inhibitors”, the “inhibition of OATP1B3” value [4] is listed as “inhibitors” and the “inhibition of BCRP” value [7] is listed as “inhibitors”.

In the case of `CC(C)(CO)c1nc(-c2cccc(NS(=O)(=O)c3c(F)cccc3F)c2F)c(-c2ccnc(N)n2)s1` [hydroxy‐dabrafenib], the “inhibition of OATP1B1” value [3] is given as “inhibitors”, the “inhibition of OATP1B3” value [4] is given as “inhibitors” and the “terminal half‐life of metabolite” value ([8]; dabrafenib metabolites) is given as 582 min.

In the case of `Cc1ncc2n1-c1ccc(Cl)cc1C(c1ccccc1F)=NC2` [midazolam], the “grade 4 presyncope attributed to midazolam dosing” value [9] is reported as 1 patient, the Tmax [10] is reported as 15 min and the “change in midazolam AUC0‐∞” value [11, 15] is reported as “no change”. The “decrease in midazolam Cmax” value [11, 15] was 1%, the “effect of dabrafenib on midazolam tmax” value ([11]; initial and repeat dabrafenib dosing vs midazolam alone) was “No effect” and the “decrease in midazolam Cmax” value ([11]; repeat dabrafenib dosing 150 mg twice daily (steady state) vs midazolam alone) was 47%.

In the case of `CC(C)c1nc(N(C)S(C)(=O)=O)nc(-c2ccc(F)cc2)c1/C=C/[C@@H](O)C[C@@H](O)CC(=O)O` [rosuvastatin], the “rosuvastatin AUC change with gemfibrozil” value [12, 16] is given as 1.9 fold, the “rosuvastatin Cmax change with gemfibrozil” value [12, 16] is given as 2.21 fold and the “alteration in the PK parameters of rosuvastatin” value ([12]; healthy volunteer study, after 6 days of rifampin (inducer) dosing) is given as “no significant alteration”. The “rosuvastatin AUC increase with tipranavir/ritonavir” value ([12]; tipranavir/ritonavir 500 mg/200 mg twice daily for 11 days) was 26%, the “excreted unchanged in the feces” value [13] was 90% and the “increase in rosuvastatin Cmax” value ([14]; dabrafenib at initiation of dosing vs rosuvastatin alone) was 1.9 fold. For the same compound, the “increase in rosuvastatin AUC0‐∞” value [14, 17] was 7% and the “increase in rosuvastatin Cmax” value [14, 17] was 2.56 fold and 2.6 fold.
